Test system: U2OS
Test: Multiplex assay against U2OS
Assay type: toxicity, cell-based
Conditions: human
In short: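 Per cents of healthy-nucleus cells form the tubulin, mitochondrial-mass and membrane-permeability phenotype values. Live cells were stained at seeding with Hoechst33342, BioTracker Green Microtubule Cytoskeleton Dye, MitoTracker Red and Annexin V Alexa Fluor 680. After compound addition they were imaged on a CQ1 microscope at 37°C and 5% CO2, and CellPathfinder machine-learning gating split them into Hoechst high-intensity objects or normal cells, normal cells into healthy, pyknosed or fragmented nuclei, and pyknosed cells into mitotic or apoptotic.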

[1] = 12 h, 1 µM, compound concentration 1 uM, replicate 1
[2] = 12 h, 1 µM, compound concentration 1 uM, replicate 2
[3] = 12 h, 10 µM, compound concentration 10 uM, replicate 1
[4] = 12 h, 10 µM, compound concentration 10 uM, replicate 2
[5] = 24 h, 1 µM, compound concentration 1 uM, replicate 1
[6] = 24 h, 1 µM, compound concentration 1 uM, replicate 2
[7] = 24 h, 10 µM, compound concentration 10 uM, replicate 1
[8] = 24 h, 10 µM, compound concentration 10 uM, replicate 2
[9] = 48 h, 1 µM, compound concentration 1 uM, replicate 1
[10] = 48 h, 1 µM, compound concentration 1 uM, replicate 2
[11] = 48 h, 10 µM, compound concentration 10 uM, replicate 1
[12] = 48 h, 10 µM, compound concentration 10 uM, replicate 2

CC(/C=C1\SC(=S)N(CCCC(=O)Nc2ccc(C(=O)O)c(O)c2)C1=O)=C\c1ccccc1
Population Apoptotic (%) [1]: 94%
Population Fragmented Nuclei (%) [1]: 26%
Population Healthy Nuclei (%) [1]: 64%
Population Hoechst High Intensity Objects (%) [1]: 3%
Population Membrane Permeable-Phenotype (%) [1]: 4%
Population Mitochondria Different-Phenotype (%) [1]: 1%
Population Mitotic Cells (%) [1]: 5%
Population Normal (%) [1]: 96%
Population Pyknosed Nuclei (%) [1]: 8%
Population Tubulin-Different-Phenotype (%) [1]: 3%
Total Cell Count [1]: 205
Population Apoptotic (%) [2]: 100%
Population Fragmented Nuclei (%) [2]: 12%
Population Healthy Nuclei (%) [2]: 80%
Population Hoechst High Intensity Objects (%) [2]: 4%
Population Membrane Permeable-Phenotype (%) [2]: 3%
Population Mitochondria Different-Phenotype (%) [2]: 2%
Population Mitotic Cells (%) [2]: 0%
Population Normal (%) [2]: 95%
Population Pyknosed Nuclei (%) [2]: 7%
Population Tubulin-Different-Phenotype (%) [2]: 0%
Total Cell Count [2]: 133
Population Apoptotic (%) [3]: 91%
Population Fragmented Nuclei (%) [3]: 28%
Population Healthy Nuclei (%) [3]: 61%
Population Hoechst High Intensity Objects (%) [3]: 3%
Population Membrane Permeable-Phenotype (%) [3]: 12%
Population Mitochondria Different-Phenotype (%) [3]: 2%
Population Mitotic Cells (%) [3]: 8%
Population Normal (%) [3]: 96%
Population Pyknosed Nuclei (%) [3]: 9%
Population Tubulin-Different-Phenotype (%) [3]: 4%
Total Cell Count [3]: 241
Population Apoptotic (%) [4]: 72%
Population Fragmented Nuclei (%) [4]: 16%
Population Healthy Nuclei (%) [4]: 72%
Population Hoechst High Intensity Objects (%) [4]: 0%
Population Membrane Permeable-Phenotype (%) [4]: 4%
Population Mitochondria Different-Phenotype (%) [4]: 1%
Population Mitotic Cells (%) [4]: 27%
Population Normal (%) [4]: 100%
Population Pyknosed Nuclei (%) [4]: 10%
Population Tubulin-Different-Phenotype (%) [4]: 5%
Total Cell Count [4]: 101
Population Apoptotic (%) [5]: 83%
Population Fragmented Nuclei (%) [5]: 25%
Population Healthy Nuclei (%) [5]: 64%
Population Hoechst High Intensity Objects (%) [5]: 3%
Population Membrane Permeable-Phenotype (%) [5]: 4%
Population Mitochondria Different-Phenotype (%) [5]: 1%
Population Mitotic Cells (%) [5]: 16%
Population Normal (%) [5]: 96%
Population Pyknosed Nuclei (%) [5]: 10%
Population Tubulin-Different-Phenotype (%) [5]: 1%
Total Cell Count [5]: 247
Population Apoptotic (%) [6]: 94%
Population Fragmented Nuclei (%) [6]: 9%
Population Healthy Nuclei (%) [6]: 79%
Population Hoechst High Intensity Objects (%) [6]: 1%
Population Membrane Permeable-Phenotype (%) [6]: 10%
Population Mitotic Cells (%) [6]: 5%
Population Normal (%) [6]: 98%
Total Cell Count [6]: 177
Population Apoptotic (%) [7]: 88%
Population Fragmented Nuclei (%) [7]: 26%
Population Healthy Nuclei (%) [7]: 64%
Population Hoechst High Intensity Objects (%) [7]: 2%
Population Membrane Permeable-Phenotype (%) [7]: 7%
Population Mitochondria Different-Phenotype (%) [7]: 3%
Population Mitotic Cells (%) [7]: 11%
Population Normal (%) [7]: 97%
Population Pyknosed Nuclei (%) [7]: 8%
Population Tubulin-Different-Phenotype (%) [7]: 3%
Total Cell Count [7]: 298
Population Apoptotic (%) [8]: 53%
Population Fragmented Nuclei (%) [8]: 16%
Population Healthy Nuclei (%) [8]: 72%
Population Hoechst High Intensity Objects (%) [8]: 0%
Population Mitochondria Different-Phenotype (%) [8]: 6%
Population Mitotic Cells (%) [8]: 46%
Population Normal (%) [8]: 100%
Population Pyknosed Nuclei (%) [8]: 11%
Population Tubulin-Different-Phenotype (%) [8]: 6%
Total Cell Count [8]: 111
Population Apoptotic (%) [9]: 93%
Population Fragmented Nuclei (%) [9]: 16%
Population Healthy Nuclei (%) [9]: 74%
Population Hoechst High Intensity Objects (%) [9]: 2%
Population Membrane Permeable-Phenotype (%) [9]: 5%
Population Mitochondria Different-Phenotype (%) [9]: 1%
Population Mitotic Cells (%) [9]: 6%
Population Normal (%) [9]: 97%
Population Pyknosed Nuclei (%) [9]: 8%
Population Tubulin-Different-Phenotype (%) [9]: 1%
Total Cell Count [9]: 368
Population Apoptotic (%) [10]: 78%
Population Fragmented Nuclei (%) [10]: 11%
Population Healthy Nuclei (%) [10]: 79%
Population Hoechst High Intensity Objects (%) [10]: 3%
Population Membrane Permeable-Phenotype (%) [10]: 4%
Population Mitochondria Different-Phenotype (%) [10]: 3%
Population Mitotic Cells (%) [10]: 21%
Population Normal (%) [10]: 96%
Population Pyknosed Nuclei (%) [10]: 9%
Population Tubulin-Different-Phenotype (%) [10]: 2%
Total Cell Count [10]: 253
Population Apoptotic (%) [11]: 97%
Population Fragmented Nuclei (%) [11]: 19%
Population Healthy Nuclei (%) [11]: 68%
Population Hoechst High Intensity Objects (%) [11]: 2%
Population Membrane Permeable-Phenotype (%) [11]: 6%
Population Mitochondria Different-Phenotype (%) [11]: 2%
Population Mitotic Cells (%) [11]: 2%
Population Normal (%) [11]: 97%
Population Pyknosed Nuclei (%) [11]: 12%
Population Tubulin-Different-Phenotype (%) [11]: 4%
Total Cell Count [11]: 396
Population Apoptotic (%) [12]: 82%
Population Fragmented Nuclei (%) [12]: 16%
Population Healthy Nuclei (%) [12]: 73%
Population Hoechst High Intensity Objects (%) [12]: 1%
Population Membrane Permeable-Phenotype (%) [12]: 4%
Population Mitochondria Different-Phenotype (%) [12]: 1%
Population Mitotic Cells (%) [12]: 17%
Population Normal (%) [12]: 98%
Population Pyknosed Nuclei (%) [12]: 10%
Population Tubulin-Different-Phenotype (%) [12]: 0%
Total Cell Count [12]: 170

Reference: ChEMBL document CHEMBL5058577, “EUbOPEN Chemogenomics Library 2 (Multiplex)” (2022)
